Laboratory results as given in ChEMBL document CHEMBL4028911, “Discovery of a Small-Molecule Bromodomain-Containing Protein 4 (BRD4) Inhibitor That Induces AMP-Activated Protein Kinase-Modulated Autophagy-Associated Cell Death in Breast Cancer” (J Med Chem, 2017).
Calls of active or inactive are those of the source. The calls are words filed in the database; no cut-off is given here.

Columns and labels:
[1] = target: T1, Bromodomain-containing protein 4 (Homo sapiens, UniProt O60885); assay: Inhibition of BRD4 in human MCF7 cells assessed as increase in ATG13 phosphorylation at ser318 at 1.5 uM up to 36 hrs by Western blot analysis; type: cell-based
Outline: (§1)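 MCF-7 (1.5 μM) or MDA-MB-231 (3 μM) cells treated for indicated times. Adherent and floating cells lysed in RIPA with 1 mM PMSF. Equal protein run on 10-15% SDS-PAGE, blotted to PVDF, blocked in milk or BSA, HRP/ECL detection. β-actin loading control.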

[2] = target: T1, Bromodomain-containing protein 4; assay: Inhibition of BRD4 in human MDA-MB-231 cells assessed as increase in ULK1 phosphorylation at ser317 at 3 uM up to 36 hrs by Western blot analysis; type: cell-based; outline: as §1
[3] = target: T1, Bromodomain-containing protein 4; assay: Inhibition of BRD4 in human MCF7 cells assessed as downregulation of c-Myc expression at 1.5 uM measured up to 36 hrs by Western blot analysis; type: cell-based; outline: as §1
[4] = target: T1, Bromodomain-containing protein 4; assay: Inhibition of BRD4 in human MDA-MB-231 cells assessed as downregulation of c-Myc expression at 3 uM measured up to 36 hrs by Western blot analysis; type: cell-based; outline: as §1
[5] = system: MCF7; assay: Induction of autophagy in human MCF7 cells assessed as increase in LC3B puncta at 1.5 uM after 24 hrs by DAPI-staining based immunocytochemistry; type: functional, cell-based
Outline: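 MCF-7 cells treated with 1.5 µM for 24 h and blocked with 1.5% goat serum in PBS. Incubated overnight at 4°C with anti-LC3B (1:200) in PBS/1% BSA, then FITC secondary for 1 h at room temperature. Nuclei counterstained with DAPI; LC3B puncta imaged.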

[6] = system: MDA-MB-231; assay: Induction of autophagy in human MDA-MB-231 cells assessed as upregulation of beclin1 expression at 3 uM measured up to 36 hrs by Western blot analysis; type: functional, cell-based
Outline: (§2)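 MDA-MB-231 cells (DMEM, 10% FBS, 37 °C, 5% CO2) exposed to 3 μM for indicated times. Adherent and floating cells collected, lysed in RIPA with 1 mM PMSF at 4 °C for 1 h. Protein quantified by DC assay, resolved on 10-15% SDS-PAGE, blotted to PVDF, ECL detection.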

[7] = system: MDA-MB-231; assay: Induction of autophagy in human MDA-MB-231 cells assessed as increase in LC3-2 expression at 3 uM by Western blot analysis; type: functional, cell-based; conditions: TDE = time-dependent effect; outline: as §2
[8] = system: MCF7; assay: Induction of autophagy in human MCF7 cells assessed as downregulation of p62/SQSTM1 expression at 1.5 uM measured up to 36 hrs by Western blot analysis; type: functional, cell-based
Outline: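 MCF-7 (1.5 µM) or MDA-MB-231 (3 µM) cells treated for indicated times. Adherent and floating cells lysed in RIPA with 1 mM PMSF, 4°C for 1 h. Equal protein run on 10-15% SDS-PAGE, transferred to PVDF, blocked with milk or BSA, probed with primary then HRP secondary antibodies, ECL detection; β-actin as loading control.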

[9] = target: T1, Bromodomain-containing protein 4; assay: Inhibition of BRD4 in human MDA-MB-231 cells assessed as downregulation of AKT phosphorylation at thr308 at 3 uM measured up to 36 hrs by Western blot analysis; type: cell-based; outline: as §1
[10] = target: T1, Bromodomain-containing protein 4; assay: Inhibition of BRD4 in human MCF7 cells assessed as downregulation of mTOR phosphorylation at ser244 at 1.5 uM measured up to 36 hrs by Western blot analysis; type: cell-based; outline: as §1
[11] = system: MDA-MB-231; assay: Induction of autophagy in human MDA-MB-231 cells assessed as LC3 lipidation at 3 uM in presence of ATG5 siRNA by Western blot analysis; type: functional, cell-based
[12] = target: T1, Bromodomain-containing protein 4; assay: Inhibition of BRD4 in human MDA-MB-231 cells assessed as induction of AMPKalpha phosphorylation at thr172 at 3 uM in presence of ATG5 siRNA by Western blot analysis; type: cell-based
Outline: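 Cells given 50 nM ATG5 or negative-control siRNA (Lipofectamine RNAiMAX) and used 48 h later, then exposed to 1.5 μM (MCF-7) or 3 μM (MDA-MB-231). p-AMPKα analysed by western blot with β-actin loading control.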

[13] = system: MCF7; assay: Antitumor activity against human MCF7 cells xenografted in ig dosed nude BALB/c mouse assessed as tumor growth inhibition administered once a day for 24 days measured every 3 days relative to control; type: functional, organism-based
Outline: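 Female BALB/c nude mice, 6-8 weeks, 20-22 g, injected subcutaneously with 5×10^6 MCF-7 or MDA-MB-231 cells. At 100 mm³ tumor volume (V = L×W²/2), split into four groups: 25, 50 or 100 mg/kg intragastric once daily for 24 or 27 days, or vehicle. Tumor volume and body weight measured every 3 days; tumors excised and weighed at end. MCF-7 n=7, MDA-MB-231 n=6 per group.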

[14] = system: Mus musculus; assay: Toxicity in BALB/c mouse xenografted with human MDA-MB-231 cells assessed as effect on body weight at 25 to 100 mg/kg, ig administered once a day for […] measured every 3 days; type: organism-based; conditions: in vivo, po
Outline: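 Female BALB/c nude mice (6-8 weeks, 20-22 g) with subcutaneous MCF-7 or MDA-MB-231 xenografts (5×10^6 cells). At 100 mm3, given 25, 50 or 100 mg/kg intragastrically once daily, or vehicle, for 24 or 27 days. Body weight recorded every 3 days. MCF-7 n=7, MDA-MB-231 n=6 per group.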

[15] = system: Mus musculus; assay: In vivo Antiproliferative activity in BALB/c mouse xenografted with human MCF7 cells assessed as reduction in Ki-67 positive cells at 100 mg/kg, ig administered once a day for 24 days by hematoxylin-staining based immunohistochemistry analysis; type: functional, organism-based
Outline: (§3)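 Xenograft tumors from vehicle and 100 mg/kg groups were formalin-fixed and sectioned. Antigen retrieval by microwaving in EDTA buffer (pH 8.0) or citrate buffer (pH 6.0). […] Percentage of positive staining quantified.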

[16] = system: Mus musculus; assay: In vivo Antiproliferative activity in BALB/c mouse xenografted with human MCF7 cells assessed as increase in LC3 expression at 100 mg/kg, ig administered once a day for 24 days by hematoxylin-staining based immunohistochemistry analysis; type: functional, organism-based; outline: as §3
[17] = system: Mus musculus; assay: Induction of LC3 accumulation in BALB/c mouse xenografted with human MCF7 cells at 100 mg/kg, ig administered once a day for 24 days by Western blot analysis; type: functional, organism-based
Outline: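 Tumor tissues excised from MCF-7 or MDA-MB-231 xenograft mice were lysed and analysed by western blot for BRD4, c-Myc, LC3 and cleaved caspase-3.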

[18] = system: MCF7; assay: Antitumor activity against CM-Dil-labeled human MCF7 cells implanted in transgenic zebrafish embryos assessed as tumor growth inhibition at 12.5 to 50 uM dosed via sterile dechlorinated tap water and measured on fifth day after implantation by fluorescence assay; type: functional, organism-based
[19] = system: MDA-MB-231; assay: Induction of autophagy in human MDA-MB-231 cells assessed as assessed as cytoplasmic vacuolization; type: functional, cell-based
[20] = target: T1, Bromodomain-containing protein 4; assay: Inhibition of BRD4 in human MDA-MB-231 cells assessed as reduction in ATG13 protein expression at 3 uM up to 36 hrs by Western blot analysis; type: cell-based; outline: as §1
[21] = system: MCF-7; assay: Downregulation of HMGB1 expression in human MCF-7 cells at 1.5 uM measured up to 24 hrs by Western blot analysis

- inhibition [1]: Active
- inhibition [2]: Active
- inhibition [3]: Active
- inhibition [4]: Active
- inhibition [9]: Active
- inhibition [10]: Active
- inhibition [12]: Active
- inhibition [20]: Active
Compound: Cc1cc(-c2nc3sc4c(c3c(=O)[nH]2)CCN(C)C4)cc(C)c1O
- Activity [5]: Active
- Activity [6]: Active
- Activity [7]: Tde
- Activity [8]: Active
- Activity [11]: inactive
- TGI [13]: Dose-dependent effect
- Activity [14]: Non-Toxic
- Activity [15]: Active
- Activity [16]: Active
- Activity [17]: Active
- TGI [18]: Active
- Activity [19]: Active
- Activity [21]: Active
